The IC50 is the concentration needed to halve the response being measured.

The structures appear in SMILES notation. Active and inactive are the calls of the source. The calls are words filed in the database; no cut-off is given here. Bounds are passed on as bounds.

Experiment [1] concerns HL-60. The experiment in a line: Cytotoxicity against human HL60 cells after 72 hrs by trypan blue assay. The experiment is classed as functional, cell-based. The settings on record: HL-60, 72 h. A digest of the protocol: (§1)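 Cells seeded at 4 × 10^4 per well and cultured 24 h at 37 °C in 5% CO2. Test agents then added to the complete medium for a further 72 h. Viable cells counted by trypan blue. IC50 is the concentration giving 50% fewer cells than control cultures. HL-60 grown in RPMI 1640 + 15% heat-inactivated FCS; HL-60/MX2 grown in RPMI 1640 + 10% heat-inactivated FCS.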

The test system of the next experiment is HeLa. The experiment is described as follows: Cytotoxicity against human HeLa cells after 72 hrs by trypan blue assay. Type of experiment: functional, cell-based. A digest of the protocol: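 HeLa cells grown in Nutrient Mixture F-12 with 10% heat-inactivated FCS at 37 °C, 5% CO2. Seeded at 4 × 10^4 per well for 24 h, then medium replaced with fresh medium containing test agents for 72 h. Viability by trypan blue. IC50 is the concentration reducing cell number by 50% versus control.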

The target in experiment [2] is DNA topoisomerase 2-alpha (Homo sapiens) (UniProt P11388). The experiment in a line: Inhibition of human recombinant topoisomerase 2 relaxation activity assessed as supercoiled pBR322 DNA at 2.5 uM. In short, it runs like this:
(§2)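 Human recombinant topoisomerase IIα (1 U) relaxation of supercoiled pBR322 (0.25 μg) with compound, 60 min at 37 °C. Stopped with SDS/proteinase K (50 μg/mL, 30 min, 37 °C). Products separated on 1% agarose, stained with ethidium bromide 1 μg/mL, UV imaging. Inhibition judged by retained supercoiled DNA. Gels representative of three experiments.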

A further experiment relates to Nucleic Acid. The experiment is described as follows: Binding affinity to salmon testes DNA assessed as negative dichroic signal at 0.04 drug to DNA ratio by LD spectra. The experiment is classed as nucleic-acid assay. Conditions: Salmonidae. In short, it runs like this: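 LD spectra of salmon testes DNA (1.9 × 10^-3 M) in ETN buffer (10 mM TRIS, 10 mM NaCl, 1 mM EDTA, pH 7) at 25 °C over several [drug]/[DNA] ratios. Orientation by shear gradient of 500-700 rpm; each spectrum accumulated four times.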

For experiment [3], the target named is DNA topoisomerase 2-alpha (Homo sapiens) (UniProt P11388). The experiment in a line: Inhibition of human recombinant topoisomerase 2 relaxation activity assessed as supercoiled pBR322 DNA at 8 uM. A digest of the protocol:
as §2

Experiment [4] in a line: Stabilization of supercoiled pBR322 DNA-human recombinant topoisomerase 2 complex assessed as reduction in linear DNA formation at 8 uM.
Experiment [5] concerns the target DNA topoisomerase 2-alpha (Homo sapiens) (UniProt P11388). The experiment in a line: Inhibition of human recombinant topoisomerase 2-mediated end-labeled DNA cleavage in absence of ATP at 5 uM.
Experiment [6] has the same target. The experiment is described as follows: Inhibition of human recombinant topoisomerase 2 relaxation activity assessed as supercoiled pBR322 DNA at 5 uM. In short, it runs like this:
as §2

Experiment [7] shares this target. The experiment is described as follows: Inhibition of human recombinant topoisomerase 2 relaxation activity assessed as supercoiled pBR322 DNA. A digest of the protocol: as §2
For experiment [8] the target is unchanged. The experiment in a line: Inhibition of human recombinant topoisomerase 2-mediated end-labeled DNA cleavage in absence of ATP at 200 uM.
Experiment [9] in a line: Stabilization of supercoiled pBR322 DNA-human recombinant topoisomerase 2 complex assessed as reduction in linear DNA formation.
Experiment [10] can be described thus: Stabilization of supercoiled pBR322 DNA-human recombinant topoisomerase 2 complex assessed as reduction in linear DNA formation at 20 uM.
Experiment [11] can be described thus: Stabilization of supercoiled pBR322 DNA-human recombinant topoisomerase 2 complex assessed as reduction in linear DNA formation at 5 uM.
The subject of experiment [12] is HL-60. The experiment is described as follows: Ratio of IC50 for mitoxantrone-resistant human HL60/MX2 cells to IC50 for human HL60 cells.
The target of experiment [13] is T1, Topoisomerase I (Bos taurus) (UniProt Q2HPH0).
T1 sequence (whole entry): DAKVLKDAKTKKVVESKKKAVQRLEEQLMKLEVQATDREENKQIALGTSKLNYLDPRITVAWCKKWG
The experiment in a line: Inhibition of calf thymus topoisomerase 1-mediated supercoiled pBR322DNA relaxation activity. In short, it runs like this:
(§3)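 Calf thymus topoisomerase I (2 U) incubated with supercoiled pBR322 (0.25 μg) and compound for 60 min at 37 °C. Stopped with SDS stop buffer plus 50 μg/mL proteinase K for 30 min at 37 °C. Run on 1% agarose, stained with ethidium bromide 1 μg/mL in TAE, imaged under UV. Gels representative of three experiments.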

The nature of experiment [14]: Cytotoxicity against human mitoxantrone-resistant HL60/MX2 cells after 72 hrs by trypan blue assay. Type of experiment: functional, cell-based. Conditions: HL60/MX2, 72 h. In short, it runs like this:
as §1

The target in experiment [15] is T1, Topoisomerase I (Bos taurus). The experiment in a line: Inhibition of calf thymus topoisomerase 1-mediated supercoiled pBR322DNA relaxation activity at 10 uM. In short, it runs like this:
as §3

A short description of experiment [16]: Stabilization of supercoiled pBR322 DNA-human recombinant topoisomerase 2 complex assessed as reduction in linear DNA formation at 10 uM.

Sequence of DNA topoisomerase 2-alpha (Homo sapiens) (P11388 whole entry): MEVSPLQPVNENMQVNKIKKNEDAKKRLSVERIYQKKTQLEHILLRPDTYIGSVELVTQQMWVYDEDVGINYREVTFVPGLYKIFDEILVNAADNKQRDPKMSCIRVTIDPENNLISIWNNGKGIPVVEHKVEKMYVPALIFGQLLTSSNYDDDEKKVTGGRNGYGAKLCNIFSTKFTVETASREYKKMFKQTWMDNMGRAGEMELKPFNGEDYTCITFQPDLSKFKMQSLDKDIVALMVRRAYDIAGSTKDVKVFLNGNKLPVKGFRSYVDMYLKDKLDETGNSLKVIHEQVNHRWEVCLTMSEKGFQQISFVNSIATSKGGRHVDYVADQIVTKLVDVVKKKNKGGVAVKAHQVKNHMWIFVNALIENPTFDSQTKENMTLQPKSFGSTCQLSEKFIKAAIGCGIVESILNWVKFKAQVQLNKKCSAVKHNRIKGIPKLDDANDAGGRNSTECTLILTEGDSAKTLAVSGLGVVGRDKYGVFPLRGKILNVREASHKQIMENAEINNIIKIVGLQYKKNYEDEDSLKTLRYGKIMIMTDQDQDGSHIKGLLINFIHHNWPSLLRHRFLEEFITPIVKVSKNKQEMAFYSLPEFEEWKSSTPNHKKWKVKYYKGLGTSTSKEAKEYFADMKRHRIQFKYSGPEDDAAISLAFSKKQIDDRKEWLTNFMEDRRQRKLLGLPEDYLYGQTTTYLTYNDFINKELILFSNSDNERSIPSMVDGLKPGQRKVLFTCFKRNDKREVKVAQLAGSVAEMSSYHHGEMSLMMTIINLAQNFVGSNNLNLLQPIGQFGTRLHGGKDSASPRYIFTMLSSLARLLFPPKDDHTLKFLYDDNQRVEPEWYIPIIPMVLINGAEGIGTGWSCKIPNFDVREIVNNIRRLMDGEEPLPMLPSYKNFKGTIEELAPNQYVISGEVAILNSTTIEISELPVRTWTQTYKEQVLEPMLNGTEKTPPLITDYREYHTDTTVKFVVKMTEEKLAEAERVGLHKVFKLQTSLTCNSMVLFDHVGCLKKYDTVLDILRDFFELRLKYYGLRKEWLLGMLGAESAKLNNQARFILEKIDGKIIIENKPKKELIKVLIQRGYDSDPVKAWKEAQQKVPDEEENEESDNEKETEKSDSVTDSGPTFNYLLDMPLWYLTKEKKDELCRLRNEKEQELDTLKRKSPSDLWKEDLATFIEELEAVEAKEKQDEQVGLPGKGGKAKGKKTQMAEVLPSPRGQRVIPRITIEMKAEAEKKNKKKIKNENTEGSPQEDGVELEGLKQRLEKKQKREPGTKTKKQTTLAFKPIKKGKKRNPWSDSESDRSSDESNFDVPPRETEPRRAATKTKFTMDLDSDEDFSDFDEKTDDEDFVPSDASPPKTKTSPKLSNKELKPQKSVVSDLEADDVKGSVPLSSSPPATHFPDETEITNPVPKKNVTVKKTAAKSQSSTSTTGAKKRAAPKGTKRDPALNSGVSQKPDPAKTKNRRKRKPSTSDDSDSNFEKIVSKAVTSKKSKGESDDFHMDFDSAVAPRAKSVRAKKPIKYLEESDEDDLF

Consider `Cc1c2ccncc2c(C)c2c1[nH]c1ccccc12` [ELLIPTECINE], for which the IC50 with HL-60 [1] came out at 660 nM; with HeLa it was 290 nM.
Regarding `COc1ccc2c(=O)c3c(sc2c1)c1ccccc1n3CCCN(C)C`, the IC50 was 1900 nM in the experiment with HL-60 [1] and 2900 nM in the experiment on HeLa. Moreover, the outcome in experiment [2] was Active.
In the case of `CCN(CC)CCn1c2ccccc2c2sc3cc(OC)ccc3c(=O)c21`, the result (in the experiment with Nucleic Acid; in [2]) was Active. Further, the results for the IC50 in the experiment with HL-60 [1] and in the experiment with HeLa were 1800 nM and 2700 nM, respectively.
For `CCN(CC)CCCn1c2ccccc2c2sc3cc(OC)ccc3c(=O)c21`, the result (in the experiment with Nucleic Acid; in experiment [2]) was Active. Moreover, the IC50 was found to be 2400 nM with HL-60 [1] and 3900 nM with HeLa.
`COc1ccc2c(=O)c3c(sc2c1)c1cc(OC)ccc1n3CCCN(C)C`: the values for the IC50 with HL-60 [1] and with HeLa were 1350 nM and 2600 nM, respectively.
For `CN(C)CCCn1c2ccccc2c2sc3cc(Cl)ccc3c(=O)c21`, in that order: 7190 nM and 14000 nM.
Regarding `CCN(CC)CCn1c2ccc(Cl)cc2c2sc3cc(OC)ccc3c(=O)c21`, the IC50 was 710 nM in the experiment on HL-60 [1] and 1120 nM in the experiment with HeLa.
Consider `COc1cc(NS(C)(=O)=O)ccc1Nc1c2ccccc2nc2ccccc12`, for which the outcome in [3] and in [4] was Active.
`COc1ccc2c(=O)c3c(sc2c1)c1cc(Cl)ccc1n3CCN(C)C`: the IC50 with HL-60 [1] worked out at 1170 nM; in the experiment on HeLa, 1820 nM.
On to `CCN(CC)CCn1c2ccccc2c2sc3cc(Cl)ccc3c(=O)c21`, for which the IC50 with HL-60 [1] is 3210 nM; in the experiment on HeLa, 4330 nM.
On to `COc1ccc2c(=O)c3[nH]c4ccc(OC)cc4c3sc2c1`, for which the IC50 in the experiment on HL-60 [1] and in the experiment on HeLa was greater than 20000 nM each time.
In the case of `CCN(CC)CCCn1c2ccc(Cl)cc2c2sc3cc(OC)ccc3c(=O)c21`, the IC50 stood at 1020 nM with HL-60 [1] and 1680 nM in the experiment on HeLa.
For `COc1ccc2c(=O)c3[nH]c4ccccc4c3sc2c1`, the result (in the experiment with Nucleic Acid; in experiment [2]) was Active. The IC50 in the experiment on HL-60 [1] and in the experiment on HeLa was greater than 20000 nM in each case.
Turning to `CCN(CC)CCn1c2ccc(OC)cc2c2sc3cc(OC)ccc3c(=O)c21`, the values for the concentration for half-maximal inhibition (IC50) with HL-60 [1] and in the experiment on HeLa were 1100 nM and 2300 nM, respectively.
In the same order, the values of `CCN(CC)CCCn1c2ccc(OC)cc2c2sc3cc(OC)ccc3c(=O)c21` are 1500 nM and 2500 nM.
In the same order, the values of `COc1ccc2c(=O)c3[nH]c4ccc(Cl)cc4c3sc2c1` are greater than 20000 nM and greater than 20000 nM.
For `CCN(CC)CCCn1c2ccccc2c2sc3cc(Cl)ccc3c(=O)c21`, in that order: 2640 nM and 2910 nM.
`COc1ccc2c(=O)c3c(sc2c1)c1cc(OC)ccc1n3CCN(C)C`: the result in [5], in experiment [6], in experiment [8] and in experiment [2] was Active. Besides, in experiment [7], the Activity entry was “Dose-dependent effect”. The IC50 with HL-60 [1] is 660 nM; with HeLa, 2150 nM. The result in experiment [9] was inactive.
Take `COc1ccc2c(=O)c3c(sc2c1)c1cc(Cl)ccc1n3CCCN(C)C`: the 50% inhibitory concentration (IC50) in the experiment on HL-60 [1] is 1070 nM; with HeLa, 1850 nM.
Consider `O=c1c2ccc(Cl)cc2sc2c1[nH]c1ccccc12`, for which the IC50 in the experiment with HL-60 [1] and with HeLa was greater than 20000 nM each time.
Consider `CN(C)CCn1c2ccccc2c2sc3cc(Cl)ccc3c(=O)c21`, for which the values for the IC50 in the experiment on HL-60 [1] and in the experiment with HeLa were 1310 nM and 1530 nM, respectively.
As to `COc1ccc2c(=O)c3c(sc2c1)c1ccccc1n3CCN(C)C`, the outcome (in [10]; in experiment [11]; in experiment [6]; in the experiment with Nucleic Acid; in [15]; in experiment [2]) was Active. Moreover, in [16], the outcome was Active. In the experiment with HL-60 [12], the “Ratio IC50” value stood at 6. The Activity entry in [13] and in experiment [7] was “Dose-dependent effect” in each case. In addition, the values for the IC50 (in experiment [14]; in the experiment on HL-60 [1]; in the experiment with HeLa) were 2350 nM, 410 nM and 1300 nM, respectively.

(Values after ChEMBL document CHEMBL1152447, “Benzothiopyranoindole-based antiproliferative agents: synthesis, cytotoxicity, nucleic acids interaction, and topoisomerases inhibition properties” (J Med Chem, 2009).)
